From the M2OR odorant receptor database

target: T1, UniProt E9Q9Z6; conditions: stereoisomer not certain
T1 sequence (whole entry): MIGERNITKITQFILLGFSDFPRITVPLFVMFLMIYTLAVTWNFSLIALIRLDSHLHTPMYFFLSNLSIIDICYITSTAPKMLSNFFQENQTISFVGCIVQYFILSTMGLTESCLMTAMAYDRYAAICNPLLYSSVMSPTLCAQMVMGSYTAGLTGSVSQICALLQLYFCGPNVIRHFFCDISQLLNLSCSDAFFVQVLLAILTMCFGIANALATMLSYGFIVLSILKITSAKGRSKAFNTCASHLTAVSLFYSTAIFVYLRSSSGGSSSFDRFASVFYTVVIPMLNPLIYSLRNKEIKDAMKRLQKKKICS
Summary of the method: (§1)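 Transient luciferase assays in mammalian cell lines were common, though methods varied by source. The values come from published papers and their supplementary material, with extra details from the original authors when needed. Responsive refers to a measured signal the original authors judged statistically different from baseline, and non-responsive (inactive) to the remainder.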
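Note: active if original authors judged signal statistically different from baseline.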

| Compound | odorant receptor agonist call |
| --- | --- |
| CC1C(C)(C)C2=C(C(=O)CCC2)C1(C)C (stereo not drawn) | inactive |
| CC1CCCCCCCCCCCC(=O)C1 (stereo not drawn) | active |
| C1CCCCCCCCCCCCCC1 | inactive |
| O=C1CCCCCCCCC1 | inactive |
| CC(=O)c1c(C)c([N+](=O)[O-])c(C(C)(C)C)c([N+](=O)[O-])c1C | active |
| O=C1CCCC=CCCCCCCCCCC1 | active |
| O=C1C=CCCCCCCCCCCCCO1 | active |
| CC1CCCCCCCCCCCCC(=O)C1 (stereo not drawn) | active |
| O=C1CCCCCCCCCC1 | inactive |
| O=C1CCCCCC=CCCCCCCCCO1 | inactive |
| CCC(=O)OCC(C)(C)OC(C)C1CCCC(C)(C)C1 (stereo not drawn) | inactive |
| O=C1CCCCCCC=CCCCCCCC1 | active |
| CC1CC=CCCCCCCCCC(=O)C1 (stereo not drawn) | active |
| CCCCCCCCCCCCCC(C)=O | active |
| OC1CCCCCCCCCCCCCC1 | active |
| O=C1CCCCCCCCCCCCCC1 | active |
| CCCCCCCC(=O)CCCCCCC | inactive |

target: T2, UniProt E9QAT7; conditions: stereoisomer not certain
T2 sequence (whole entry): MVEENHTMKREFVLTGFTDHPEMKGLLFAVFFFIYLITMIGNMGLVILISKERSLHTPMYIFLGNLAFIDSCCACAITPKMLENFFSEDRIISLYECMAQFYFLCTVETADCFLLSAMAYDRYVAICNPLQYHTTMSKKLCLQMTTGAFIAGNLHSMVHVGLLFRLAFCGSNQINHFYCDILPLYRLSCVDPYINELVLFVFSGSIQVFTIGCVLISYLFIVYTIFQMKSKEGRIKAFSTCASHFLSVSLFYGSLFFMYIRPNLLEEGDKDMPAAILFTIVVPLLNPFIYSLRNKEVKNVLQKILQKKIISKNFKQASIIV
Summary of the method: as §1

| Compound | odorant receptor agonist call |
| --- | --- |
| CCc1nccnc1C(C)=O | inactive |
| CCc1nccnc1C | inactive |
| CC(=O)c1cnccn1 | inactive |
| C=Cc1cnccn1 | inactive |
| CCc1nccnc1OC | active |
| CC1=NC(C)C(C)S1 (stereo not drawn) | active |
| Cc1cnc(C)c(C)n1 | active |
| CC1CCc2nccnc21 (stereo not drawn) | inactive |
| CCc1cnc(C)c(C)n1 | active |
| Cc1nccnc1C | inactive |
| Cc1cncc(C)n1 | active |
| CC(=O)c1nccnc1C | inactive |
| Cc1cnc(C)cn1 | inactive |
| COC1=C(C)OC(C)C1=O (stereo not drawn) | inactive |
| Cc1cnccn1 | inactive |
| COc1nccnc1CC(C)C | inactive |
